Screening data as filed in PubChem BioAssay.
Rows were chosen to be rich in hits. Some 1.5% of all compounds tested hit in one or more screens of this group.
PG9 Ab binder – binds the HIV-1 gp120 antibody PG9; inhibition, % at 6.7 µM; 0.43% of 360,000 active; TR-FRET gp120-PG9 antibody binding; in the data active = inhibition above about 8.5%
NR2E3 ag-1 – activates human NR2E3 receptor | Q9Y5X4 | CHO-S Gal4-NCOR/VP16-NR2E3 two-hybrid, luciferase | inhibition of corepressor binding, % at 3.98 µM | 0.35% of 360,000 active | AID 602229;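 active = inhibition above the mean of all tested compounds plus 3 SD, cut at about 70% in these data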;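 note: 0% = DMSO with NR2E3 transfected cells and 100% = cells lacking NR2E3 construct; higher means lower luciferase signal from less NR2E3 corepressor binding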
Target sequence (Q9Y5X4 whole entry, looked up, the tested form may be a part): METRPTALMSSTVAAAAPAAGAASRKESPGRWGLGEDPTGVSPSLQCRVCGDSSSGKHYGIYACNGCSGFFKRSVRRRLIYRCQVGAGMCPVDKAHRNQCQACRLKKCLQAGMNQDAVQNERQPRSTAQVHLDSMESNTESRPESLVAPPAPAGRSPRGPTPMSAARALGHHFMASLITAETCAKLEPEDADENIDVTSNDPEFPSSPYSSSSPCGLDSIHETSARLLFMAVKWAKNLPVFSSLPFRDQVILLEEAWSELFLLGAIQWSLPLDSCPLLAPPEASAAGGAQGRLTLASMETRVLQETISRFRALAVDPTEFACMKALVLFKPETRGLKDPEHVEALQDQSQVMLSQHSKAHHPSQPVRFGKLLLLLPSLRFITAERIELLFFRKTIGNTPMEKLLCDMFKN
NR2E3 ag-2 – activates human photoreceptor nuclear receptor NR2E3. inhibition of corepressor binding, % at 4.78 µM. GST-NR2E3/biotin-RetCOR TR-FRET, 1536-well. Q9Y5X4. 0.12% of 320,000 active. AID 2300;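 active = percent inhibition above the cutoff of mean plus 3 SD of all tested compounds, set per screening campaign, cut at about 20% in these data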;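 note: 0% = DMSO wells and 100% = biotin wells as full block of FRET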
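Material: NR2E3–RetCOR corepressor complex / Amount: 1.35 nM GST-NR2E3 / Medium: Tris pH 7.5 / Compound: single nominal compound dose of 4.8 µM / Incubation: 5 h at 4 °C / Technique: TR-FRET, Eu(K)-anti-GST donor, streptavidin-D2 acceptor, ex 340, em 617/671 nm / Read-out basis: percent loss of FRET ratio relative to control wells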
NR1D1 modulator – modulators of human Rev-erb alpha DNA binding; Rev-erbα–FITC-DNA binding, fluorescence polarization, 90 min; activity, % at 10 µM; P20393; 0.79% of 370,000 active;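 active = activity above about 14%, limit read from the data; passing the limit was not always enough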;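 note: 0% = DMSO wells with 35 nM protein and 100% = DMSO wells with 750 nM protein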
Rev-erbA confirm – Rev-erb alpha (human) modulation, hit confirmation; shares compounds with NR1D1 modulator; Rev-erb alpha FITC-DNA binding, fluorescence polarization, 90 min; activation, % at 25 µM; 61% of 3,000 active; AID 1259319;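 active = activation at or above a set limit, or at least 3 SD above the negative control mean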;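 note: 0% = 35 nM protein with DMSO and 100% = 750 nM protein high control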
RORg DNA counter – affects RORgamma DNA binding in a Rev-erb alpha counter-screen; shares compounds with NR1D1 modulator; purified RORgamma protein-FITC-DNA binding, fluorescence polarization; IC50, µM; 8% of 910 active; AID 1259320;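 active = Compounds whose fitted half-maximal concentration for disrupting protein-DNA binding is below 10 micromolar; the record names Rev-erb in its text, so the target is in doubt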
The depositor's hits bear a star; i = inactive; nt = no result given.

SMILES	PG9 Ab binder	NR2E3 ag-1	NR2E3 ag-2	NR1D1 modulator	Rev-erbA confirm	others
COc1ccc(NC(=O)c2sc3nc(N4CCCC4)c4c(c3c2N)CC(C)(C)OC4)c(OC)c1	1	-30	4	53*	30*	RORg DNA counter=i
Fc1ccc(-c2nc3ccc(Br)cn3c2Cc2ccccc2)cc1	3	-4	nt	20*	13*
Cc1nc(N2CCC(C)CC2)c2c(C)c(C(=O)Nc3ccc(C)c(F)c3)sc2n1	-3	-2	3	46*	32*	RORg DNA counter=i
Cc1ccc(NC(=O)c2sc3nc(N4CCOCC4)c4c(c3c2N)CC(C)(C)OC4)cc1	4	-60	8	6	nt
O=S(=O)(c1ccccc1)c1nnn2c1nc(NC1CCN(Cc3ccccc3)CC1)c1cc(Cl)ccc12	-1	-19	2	25*	0
Fc1ccc(-c2n[nH]c(=S)n2N=Cc2ccc(OCc3ccccc3)cc2)cc1	nt	nt	nt	-2	nt
CN1C(C(=O)NCCc2cccs2)CC2Cn3c(nc4cc5ccccc5cc43)C21 (stereo not given)	0	12	9	-6	nt
COc1ccccc1C(=O)NNC(=O)c1cccc(Br)c1	-1	-101	-2	1	nt
C=CCn1c(COc2ccc(C)cc2)nnc1SCC(=O)Nc1cc(Cl)cc(Cl)c1	nt	nt	nt	-1	nt
CCOCC(=O)Nc1c(C(=O)Nc2ccccc2OC)oc2ccccc12	1	4	-2	47*	39*
O=c1c2cnn(-c3ccccc3)c2nc(-c2cccs2)n1-c1ccc(Br)cc1	-1	-32	-1	38*	4
COc1ncccc1-c1nnn(-c2ccc(C)cc2)n1	-2	-90	3	-7	nt
CC(C)c1nc2sc3c(=O)[nH]cnc3c2c2c1CCCC2	0	-24	0	25*	0
CCNC(=O)NC(=O)C(C)OC(=O)c1oc2ccc(OC)cc2c1C (stereo not given)	1	4	-2	23*	12
C1=Cc2cccc(OCC3CNCCO3)c2C1 (stereo not given)	nt	nt	nt	1	nt
O=C(COC(=O)C1CC2C=CC1C2)Nc1ccc([N+](=O)[O-])cc1 (stereo not given)	0	-25	nt	2	nt
CCOc1ccc(CNC(=O)C2CCN(c3nnc(C)c4c(C)n(-c5ccc(C)cc5)nc34)CC2)cc1	2	-10	-136	33*	34*	RORg DNA counter=>40
CC1(Cc2ccccc2C#N)C(=O)Nc2ccc(-c3ccccc3)cc21 (stereo not given)	-1	-12	nt	36*	51*	RORg DNA counter=>40
NS(=O)(=O)c1ccc(CCNc2ccn3nc(-c4cccc(C(F)(F)F)c4)cc3n2)cc1	-1	-12	nt	28*	9
CCCCCCN1C=CC(=C/C=C(\C#N)C(=O)OCC)C=C1	-14	-28	1	58*	30*
CC1CCCCC1NC(=O)CSC1=Nc2ccccc2C2CC=NN12 (stereo not given)	0	-5	1	0	nt
Cc1cc(C)c(C#N)c(SCCS(=O)(=O)c2ccc(C(C)(C)C)cc2)n1	-1	-11	2	24*	12
CCC(c1ccc(OC)cc1)c1cn(C)c2ccccc12 (stereo not given)	nt	nt	nt	7	nt
O=C(CCC(=O)OCC(=O)c1ccccc1)Nc1cccc2cccnc12	0	21	2	4	nt
CCS(=O)(=O)N1CCC(C(=O)NCc2ccc(OC)cc2)CC1	-1	-9	-4	1	nt
SMILES	PG9 Ab binder	NR2E3 ag-1	NR2E3 ag-2	NR1D1 modulator	Rev-erbA confirm	others
N[C@H](C(=O)O)[C@H](O)c1ccc(O)c(O)c1	nt	nt	nt	-44	nt
CCCCC(C(=O)NC1CCCC1)N(Cc1ccccc1)C(=O)c1snc(C(N)=O)c1N (stereo not given)	-1	-9	5	22*	-1
COc1cc(C(C)=O)ccc1OCCCN1CCC(c2noc3cc(F)ccc23)CC1	nt	nt	nt	-1	nt
O=C(NCc1ccc2c(c1)OCO2)C1CCC(CNS(=O)(=O)c2cccc3nsnc23)CC1 (stereo not given)	1	-4	3	34*	28*	RORg DNA counter=>40
O=C(OCC#CCSc1nnc(-c2ccccc2Cl)o1)c1ccc(F)cc1	nt	nt	nt	-2	nt
Cc1cc(=O)[nH]c(SCC(=O)Nc2ccc(F)cc2)c1C#N	2	-12	4	3	nt
CCOC(=O)c1cccc(Nc2ncnc3ccc(C)cc23)c1	-1	-21	1	7	nt
CCCCCSc1nncc(=O)[nH]1	-2	-17	1	4	nt
CC(C)(C)c1ccc(-n2ncc3c2CCCC3NC(=O)CCn2cncn2)cc1 (stereo not given)	2	25	1	-2	nt
O=C(CNC(=O)c1sc2ccccc2c1Cl)NCc1ccccc1	-9	-37	-8	22*	11
Cc1ccc(-n2nnc(-c3cc4ccccc4nc3Cl)n2)cc1	0	-20	7	35*	30*
CCN(C1CCCCC1)S(=O)(=O)c1ccc(S(=O)(=O)NCCc2ccncc2)cc1	-2	9	0	0	nt
O=C(O)c1ccccc1C(=O)OCc1c(-c2ccccc2)ncc2ccccc12	0	-25	7	-2	nt
COc1cc(OC)cc(-c2cc3nc(C)c(CCC(=O)NC(C)CCc4ccco4)c(C)n3n2)c1 (stereo not given)	2	7	2	-6	nt
CCOC(=O)c1ccccc1NC(=O)Cn1cnc2c(cnn2-c2ccc(OC)cc2)c1=O	-1	nt	4	22*	9
CCC(C)(C)c1ccc(OCCCC[n+]2cccc(C)c2)c(C(C)(C)CC)c1	-3	10	nt	33*	44*	RORg DNA counter=>40
CCOc1ccc2cc(C#N)c(SCC(=O)N3CCC(C)CC3)nc2c1	-1	-11	2	70*	34*
N#CCSc1nc(-c2ccccc2)c2cc(Cl)ccc2n1	0	10	1	21*	10
Cc1ccc(C(=O)OCC(=O)NC(C)c2ccccc2)cc1C (stereo not given)	-1	2	nt	9	nt
CC(NS(=O)(=O)c1cccc(Cl)c1)C(=O)Nc1ccc(-c2nc3ccccc3s2)cc1 (stereo not given)	0	-122	1	30*	10
COc1ccc(-c2c(C#Cc3ccsc3)c3cc(-c4ccc5[nH]ccc5c4)ccc3n2C)cc1	-1	7	0	4	nt
CCCCCCSc1cc(-c2nc3cc(C)ccn3c2NC2CCCCC2)ccc1OC	1	-12	0	1	nt
CCc1cc2c3c(c(=O)oc2cc1OC)CCCC3	2	-48	1	-3	nt
COc1cccc(-n2c([S-])c(C(=O)Nc3ccc(S(=O)(=O)N4CCOCC4)cc3)[n+]3cc(C(N)=O)ccc23)c1	-2	-6	-2	62*	63*	RORg DNA counter=i
